Converted amounts (≈) assume the structure as drawn. The source made the active and inactive calls. How the calls were made is not given here. Where only a bound is given, the exact number is not on record here.

The values that follow come from ChEMBL document CHEMBL1144182, “Antimicrobial and cytotoxic arylazoenamines. Part III: antiviral activity of selected classes of arylazoenamines” (Bioorg Med Chem, 2008).

In data set [1] the test system is Bovine viral diarrhea virus 1. The data set is described as follows: Antiviral activity against BVDV infected in MDBK cells assessed as protection against virus-induced cytopathogenicity after 4 days by MTT assay. To be noted: Bovine viral diarrhea virus isolates and strains, 96 h. In kind it is functional, organism-based. The method, boiled down:
(§1)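 MDBK (BVDV) or BHK-21 (YFV) cells were seeded at 3 × 10^4 or 5 × 10^4 cells/well respectively and grown overnight to confluent monolayers at 37 °C in 5% CO2. Monolayers were infected at m.o.i. 0.01 in serum-free medium. After 1 h, MEM Earle's with 1% FCS was added, with or without serial compound dilutions. After 3–4 days at 37 °C, viability was read by MTT. EC50 was taken as 50% protection from virus-induced cytopathogenicity.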

A further data set deals with Yellow fever virus. The data set is described as follows: Antiviral activity against YFV infected in BHK21 cells assessed as protection against virus-induced cytopathogenicity after 4 days by MTT assay. Conditions: BHK-21, 96 h. The data set is classed as functional, organism-based. An outline of the steps: as §1
Background: Damage to the host cells serves as the signal in cytopathic effect assays.

Another data set has as its system Poliovirus 1. Put plainly: Antiviral activity against Sb1 virus infected in Vero76 cells assessed as reduction in virus plaque formation after 4 days by MTT assay. In kind it is functional, organism-based. To be noted: Enterovirus C, Sabin, Vero 76, 96 h.
Data set [2] is described as follows: Cytotoxicity against mock-infected MDBK cells assessed as reduction in cell viability after 96 hrs by MTT assay. In kind it is cell-based, Bos taurus. Conditions: cattle. An outline of the steps:
(§2)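 Cytotoxicity run in parallel with the antiviral assays. MDBK seeded at 6 × 10^5 and BHK at 1 × 10^6 cells/mL in maintenance medium with or without serial compound dilutions. Incubated 48–96 h at 37 °C, 5% CO2, then viability read by MTT. CC50 is the concentration reducing mock-infected cell viability by 50%.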

A further data set concerns Vaccinia virus. The data set is described as follows: Antiviral activity against VV infected in Vero76 cells assessed as reduction in virus plaque formation after 4 days by MTT assay. In kind it is functional, organism-based. To be noted: Orthopoxvirus vaccinia; Vero 76. Background: Tetrazolium assays rely on reduction of a dye to a coloured formazan, in cell work by metabolically active cells.

The subject of data set [3] is Human immunodeficiency virus 1. Put plainly: Antiviral activity against HIV1 infected in MT4 cells assessed as virus-induced cytopathogenicity after 4 days. The data set is classed as functional, organism-based.
Data set [4] has as its system Vesicular stomatitis virus. The data set is described as follows: Antiviral activity against VSV infected in Vero76 cells assessed as reduction in virus plaque formation after 4 days by MTT assay. The data set is classed as functional, organism-based. To be noted: Vero 76.
Data set [5] can be described thus: Cytotoxicity against mock-infected african green monkey Vero76 cells assessed as reduction in cell viability after 96 hrs by MTT assay. In kind it is cell-based, Vero. Conditions: chlorocebus sabaeus.
Data set [6] is described as follows: Cytotoxicity against mock-infected human MT4 cells assessed as reduction in cell viability after 96 hrs by MTT assay. The data set is classed as cell-based. The method, boiled down:
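Exponentially growing MT-4 cells seeded at 1 × 10^5 cells/mL in RPMI-1640 with 10% FCS, penicillin and streptomycin, with or without serial compound dilutions. Incubated at 37 °C, 5% CO2; viability read by MTT after 96 h. CC50 is the concentration reducing mock-infected cell viability by 50%.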

The test system of data set [7] is Mammalian orthoreovirus 1. Put plainly: Antiviral activity against Reo virus 1 infected in BHK21 cells assessed as protection against virus-induced cytopathogenicity after 4 days by MTT assay. In kind it is functional, organism-based. Conditions: Mammalian orthoreovirus 1, BHK-21, 96 h.
A further data set relates to Coxsackievirus B2. The data set is described as follows: Antiviral activity against CVB2 infected in Vero76 cells assessed as reduction in virus plaque formation after 4 days by MTT assay. To be noted: Enterovirus B, Vero 76, 96 h. The data set is classed as functional, organism-based.
A short description of data set [8]: Cytotoxicity against mock-infected BHK cells assessed as reduction in cell viability after 96 hrs by MTT assay. The data set is classed as cell-based, Mesocricetus auratus. Conditions: hamster. The method, boiled down:
as §2

In data set [9] the test system is Respiratory syncytial virus. Put plainly: Antiviral activity against RSV infected in Vero76 cells assessed as reduction in virus plaque formation after 4 days by MTT assay. In kind it is functional, organism-based. To be noted: human respiratory syncytial virus, Vero 76, 96 h.
Another data set relates to Human alphaherpesvirus 1. The data set is described as follows: Antiviral activity against HSV1 infected in Vero76 cells assessed as reduction in virus plaque formation after 4 days by MTT assay. To be noted: Human alphaherpesvirus 1, Vero 76, 96 h. The data set is classed as functional, organism-based.
The next data set deals with Pseudomonas aeruginosa. Put plainly: Antimicrobial activity against Pseudomonas aeruginosa. In kind it is functional.
A further data set concerns Candida. Put plainly: Antimicrobial activity against Candida.

In general, EC50 refers to the midpoint of the concentration-response curve. Broadly, the CC50 is the concentration that lowers cell viability or growth by half. For `CN1C=C(/N=N/c2ccc(Cl)cc2)CCC1`, the 50% effective concentration (EC50) was > 58 µM in data set [1]; > 100 µM in the data set on Yellow fever virus; 8 µM in the data set with Poliovirus 1; 32 µM in data set [7]; 5 µM in the data set on Coxsackievirus B2; 20 µM in data set [9]. In addition, the CC50 at 96 h is 58 µM in data set [2], 90 µM in data set [5], > 100 µM in data set [6] and > 100 µM in data set [8]. Further, the result (in the data set with Vaccinia virus; in data set [3]; in [4]) was inactive.
Take `FC(F)(F)c1cc(/N=N\C2=C3CCCCN3CCC2)ccc1Br`: the concentration for a half-maximal effect (EC50) in [1] was 61 µM; with Yellow fever virus it was 80 µM; with Poliovirus 1, 25 µM; with Human alphaherpesvirus 1, 25 µM; in the data set with Coxsackievirus B2 it was 42 µM; in [9] it was > 100 µM. Besides, the CC50 at 96 h is > 100 µM in [2], 100 µM in data set [5], 34 µM in data set [6] and > 100 µM in data set [8]. The result (with Vaccinia virus; in data set [3]; in data set [4]) was inactive.
For `CN1C=C(/N=N/c2ccc(Br)cc2)CCC1`, the concentration for a half-maximal effect (EC50) in data set [1] is 60 µM; in the data set with Yellow fever virus, 100 µM; with Poliovirus 1, > 100 µM; in data set [7], 76 µM; in the data set with Coxsackievirus B2 it was > 100 µM; in data set [9], 18 µM. Moreover, the 50% cytotoxic concentration (CC50) at 96 h in [2] was > 100 µM; in data set [5], 100 µM; in data set [6], 83 µM; in data set [8] it was > 100 µM. Moreover, the result (in the data set with Vaccinia virus; in [3]; in [4]) was inactive.
As to `CN1CCC/C1=C\N=N\c1ccc(F)c(C(F)(F)F)c1`, the concentration giving a half-maximal response (EC50) in data set [1] is 100 µM; with Yellow fever virus, > 41 µM; in the data set with Poliovirus 1 it was > 100 µM; with Human alphaherpesvirus 1, 60 µM; in the data set on Coxsackievirus B2, 71 µM; in data set [9] it was > 100 µM. Besides, the 50% cytotoxic concentration (CC50) at 96 h in data set [2] is > 100 µM; in data set [5], > 100 µM; in [6] it was 11 µM; in data set [8], 41 µM. Further, the result (with Vaccinia virus; in data set [3]; in data set [4]) was inactive.
For orientation: MIC means the lowest concentration found to suppress growth. Turning to `CCn1cc(C(=O)O)c(=O)c2cc(F)c(N3CCNCC3)cc21` [NORFLOXACIN], the lowest concentration to inhibit growth in the data set on Pseudomonas aeruginosa (MIC) was 4 µg/mL (≈ 12.5 µM).
On to `FC(F)(F)c1cc(/N=N\C2=C3CCCN3CCC2)ccc1Cl`, for which the concentration giving a half-maximal response (EC50) in data set [1] is > 21 µM; with Yellow fever virus it was > 51 µM; in the data set on Poliovirus 1, 12 µM; in the data set on Human alphaherpesvirus 1, 33 µM; with Coxsackievirus B2, 9 µM; in [9] it was > 100 µM. For the same compound, the half-maximal cytotoxic concentration (CC50) at 96 h in [2] was determined as 21 µM; in [5] it was 100 µM; in [6] it was 30 µM; in data set [8], 51 µM. The outcome (in the data set on Vaccinia virus; in data set [3]; in data set [4]) was inactive.
Consider `CN1CCC/C1=C\N=N\c1ccc(Cl)c(Cl)c1`, for which the EC50 in data set [1] is 16 µM; in the data set with Yellow fever virus, > 23 µM; in the data set with Poliovirus 1, 53 µM; with Human alphaherpesvirus 1, 40 µM; with Coxsackievirus B2, > 100 µM; in data set [9], > 100 µM. Besides, the 50% cytotoxic concentration (CC50) at 96 h in [2] was 90 µM; in [5] it was 100 µM; in [6] it was 39 µM; in data set [8], 23 µM. Further, the outcome (in the data set with Vaccinia virus; in [3]; in data set [4]) was inactive.
`Clc1ccc(COC(Cn2ccnc2)c2ccc(Cl)cc2Cl)c(Cl)c1.O=[N+]([O-])O` (stereo not drawn) [MICONAZOLE NITRATE] yielded an MIC against Candida of 0.25 µg/mL.
Turning to `Fc1ccc(/N=N\C2=C3CCCCN3CCC2)cc1`, the EC50 was > 56 µM in data set [1]; 100 µM with Yellow fever virus; > 100 µM in the data set on Poliovirus 1; 34 µM in data set [7]; 27 µM in the data set on Coxsackievirus B2; > 100 µM in data set [9]. The CC50 at 96 h in data set [2] was 56 µM; in [5], > 100 µM; in data set [6], 94 µM; in [8], > 100 µM. Besides, the outcome (in the data set on Vaccinia virus; in [3]; in [4]) was inactive.
